This note sets out measurements from ChEMBL document CHEMBL2203175, “Discovery and optimization of sulfonyl acrylonitriles as selective, covalent inhibitors of protein phosphatase methylesterase-1” (J Med Chem, 2011).

What all share (assay type): cell-based
What all share (settings): HEK-293T

Experiment [1] addresses Alpha/beta hydrolase domain-containing protein 17B (Homo sapiens) (UniProt Q5VST6). The experiment can be described thus: Inhibition of FAM108B1 binding to FP-biotin in [12C][14N]-lysine, arginine and [13C6][15N2]-lysine, arginine labeled HEK293T cells at 20 uM after 1 hr by isotopic activity-based protein profiling-MudPIT assay. An outline of the steps:
(§1)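 SILAC HEK 293T: light cells (12C14N-Lys/Arg) treated with compound, heavy cells (13C6 15N2-Lys/Arg) with DMSO, 1 h at 37 °C. Proteomes were mixed 1:1 (0.5 mg each) and labeled with FP-biotin (5 μM, 1 h, 25 °C), then streptavidin-enriched, digested on bead with trypsin, and run by MudPIT. Light/heavy ratios were normalized to a DMSO/DMSO control. Only SHs with ≥2 quantifiable peptides were kept; mean ± SEM across peptides.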

For experiment [2], the target named is T1, Protein phosphatase methylesterase 1 (Homo sapiens) (UniProt Q9Y570).
T1 sequence (whole entry): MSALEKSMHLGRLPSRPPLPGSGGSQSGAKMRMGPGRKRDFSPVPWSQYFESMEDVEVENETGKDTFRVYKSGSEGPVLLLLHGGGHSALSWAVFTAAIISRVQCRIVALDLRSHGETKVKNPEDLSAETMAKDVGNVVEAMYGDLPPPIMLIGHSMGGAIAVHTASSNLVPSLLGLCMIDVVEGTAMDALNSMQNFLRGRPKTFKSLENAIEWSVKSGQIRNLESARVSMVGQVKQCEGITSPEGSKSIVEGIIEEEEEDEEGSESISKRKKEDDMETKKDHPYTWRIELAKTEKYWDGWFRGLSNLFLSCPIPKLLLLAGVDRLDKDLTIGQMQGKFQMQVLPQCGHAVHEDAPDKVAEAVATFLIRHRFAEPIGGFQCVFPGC
The experiment can be described thus: Inhibition of PME1 overexpressed in HEK293T cells assessed as reduction in demethylated PP2A level at 20 uM after 1 hr by Western blot analysis relative to control. An outline of the steps: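 HEK 293T cells, either stably overexpressing PME-1 or untransfected, treated in medium for 1 h at 37 °C. Total cell extract (2 mg/mL) run on reducing SDS-PAGE (10%) and blotted with demethylated-specific (4b7), methylated-specific (2A10) and total PP2A antibodies, imaged by infrared fluorescence. Mean ± SEM, n = 3, compared against DMSO-treated cells.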

Experiment [3] addresses Fatty acid synthase (Homo sapiens) (UniProt P49327). As to the kind of experiment: Inhibition of FASN binding to FP-biotin in [12C][14N]-lysine, arginine and [13C6][15N2]-lysine, arginine labeled HEK293T cells at 20 uM after 1 hr by isotopic activity-based protein profiling-MudPIT assay. The gist of the method: as §1
Experiment [4] concerns the target Diacylglycerol lipase-beta (Homo sapiens) (UniProt Q8NCG7). The experiment can be described thus: Inhibition of DAGLB binding to FP-biotin in [12C][14N]-lysine, arginine and [13C6][15N2]-lysine, arginine labeled HEK293T cells at 20 uM after 1 hr by isotopic activity-based protein profiling-MudPIT assay. The gist of the method:
as §1

The target in experiment [5] is Platelet-activating factor acetylhydrolase IB subunit alpha2 (Homo sapiens) (UniProt P68402). As to the kind of experiment: Inhibition of PAFAH1B2 binding to FP-biotin in [12C][14N]-lysine, arginine and [13C6][15N2]-lysine, arginine labeled HEK293T cells at 20 uM after 1 hr by isotopic activity-based protein profiling-MudPIT assay. An outline of the steps: as §1
Sequence of Platelet-activating factor acetylhydrolase IB subunit alpha2 (Homo sapiens) (P68402 whole entry): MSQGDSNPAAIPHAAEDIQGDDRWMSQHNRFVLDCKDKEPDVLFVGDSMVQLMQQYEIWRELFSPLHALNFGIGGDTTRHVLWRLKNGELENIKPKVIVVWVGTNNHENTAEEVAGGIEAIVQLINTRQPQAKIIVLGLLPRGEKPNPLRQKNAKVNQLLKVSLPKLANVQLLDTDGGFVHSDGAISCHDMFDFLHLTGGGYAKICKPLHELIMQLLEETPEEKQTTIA
Experiment [6] deals with Acylamino-acid-releasing enzyme (Homo sapiens) (UniProt P13798). The experiment can be described thus: Inhibition of APEH binding to FP-biotin in [12C][14N]-lysine, arginine and [13C6][15N2]-lysine, arginine labeled HEK293T cells at 20 uM after 1 hr by isotopic activity-based protein profiling-MudPIT assay. An outline of the steps:
as §1

For experiment [7], the target named is Acyl-coenzyme A thioesterase 2, mitochondrial (Homo sapiens) (UniProt P49753). As to the kind of experiment: Inhibition of ACOT2 binding to FP-biotin in [12C][14N]-lysine, arginine and [13C6][15N2]-lysine, arginine labeled HEK293T cells at 20 uM after 1 hr by isotopic activity-based protein profiling-MudPIT assay. An outline of the steps:
as §1

Experiment [8] deals with Patatin-like phospholipase domain-containing protein 6 (Homo sapiens) (UniProt Q8IY17). The experiment can be described thus: Inhibition of PNPLA6 binding to FP-biotin in [12C][14N]-lysine, arginine and [13C6][15N2]-lysine, arginine labeled HEK293T cells at 20 uM after 1 hr by isotopic activity-based protein profiling-MudPIT assay. An outline of the steps: as §1
Sequence of Patatin-like phospholipase domain-containing protein 6 (Homo sapiens) (Q8IY17 whole entry, the tested form may be a part): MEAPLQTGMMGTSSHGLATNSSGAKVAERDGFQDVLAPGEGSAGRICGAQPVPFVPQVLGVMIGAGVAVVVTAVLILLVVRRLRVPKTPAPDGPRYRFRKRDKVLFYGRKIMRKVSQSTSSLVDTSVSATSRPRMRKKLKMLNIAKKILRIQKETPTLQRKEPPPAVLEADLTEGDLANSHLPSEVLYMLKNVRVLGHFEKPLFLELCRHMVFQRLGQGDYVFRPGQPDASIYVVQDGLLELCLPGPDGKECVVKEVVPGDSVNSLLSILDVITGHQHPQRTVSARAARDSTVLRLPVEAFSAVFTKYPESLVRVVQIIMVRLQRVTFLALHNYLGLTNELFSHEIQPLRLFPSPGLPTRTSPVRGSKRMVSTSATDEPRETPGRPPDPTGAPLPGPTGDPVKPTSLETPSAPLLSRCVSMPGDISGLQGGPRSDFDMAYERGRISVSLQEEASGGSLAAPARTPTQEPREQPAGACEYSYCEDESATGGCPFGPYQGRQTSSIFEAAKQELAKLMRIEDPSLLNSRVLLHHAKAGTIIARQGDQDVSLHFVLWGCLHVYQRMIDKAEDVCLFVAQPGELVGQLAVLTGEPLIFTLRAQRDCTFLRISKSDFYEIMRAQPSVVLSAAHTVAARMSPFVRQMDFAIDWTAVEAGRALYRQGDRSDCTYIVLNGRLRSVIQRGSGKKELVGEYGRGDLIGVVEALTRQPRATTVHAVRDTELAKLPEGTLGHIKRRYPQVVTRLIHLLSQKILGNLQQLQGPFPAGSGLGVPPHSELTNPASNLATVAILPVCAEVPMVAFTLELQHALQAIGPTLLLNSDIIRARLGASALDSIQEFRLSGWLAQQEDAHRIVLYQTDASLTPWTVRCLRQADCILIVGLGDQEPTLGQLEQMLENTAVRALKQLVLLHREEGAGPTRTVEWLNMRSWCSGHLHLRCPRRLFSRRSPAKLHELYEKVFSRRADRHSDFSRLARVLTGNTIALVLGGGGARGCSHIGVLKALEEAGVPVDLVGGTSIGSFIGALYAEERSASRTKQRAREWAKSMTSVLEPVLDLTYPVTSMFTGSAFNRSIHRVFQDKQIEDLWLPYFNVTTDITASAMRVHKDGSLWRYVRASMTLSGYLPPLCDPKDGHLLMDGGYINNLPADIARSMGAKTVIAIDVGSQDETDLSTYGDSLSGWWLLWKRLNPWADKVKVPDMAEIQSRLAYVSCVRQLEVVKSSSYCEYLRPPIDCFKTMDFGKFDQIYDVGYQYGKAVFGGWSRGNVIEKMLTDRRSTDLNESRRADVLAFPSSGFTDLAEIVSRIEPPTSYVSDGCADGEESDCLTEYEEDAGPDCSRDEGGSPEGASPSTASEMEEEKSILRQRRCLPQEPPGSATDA
Experiment [9] concerns the target sn-1-specific diacylglycerol lipase ABHD11 (Homo sapiens) (UniProt Q8NFV4). As to the kind of experiment: Inhibition of ABHD11 binding to FP-biotin in [12C][14N]-lysine, arginine and [13C6][15N2]-lysine, arginine labeled HEK293T cells at 20 uM after 1 hr by isotopic activity-based protein profiling-MudPIT assay. An outline of the steps: as §1
Experiment [10] addresses Lysophospholipase-like protein 1 (Homo sapiens) (UniProt Q5VWZ2). The experiment can be described thus: Inhibition of LYPLAL1 binding to FP-biotin in [12C][14N]-lysine, arginine and [13C6][15N2]-lysine, arginine labeled HEK293T cells at 20 uM after 1 hr by isotopic activity-based protein profiling-MudPIT assay. The gist of the method:
as §1

The target of experiment [11] is Neutral cholesterol ester hydrolase 1 (Homo sapiens) (UniProt Q6PIU2). The experiment can be described thus: Inhibition of AADACL1 binding to FP-biotin in [12C][14N]-lysine, arginine and [13C6][15N2]-lysine, arginine labeled HEK293T cells at 20 uM after 1 hr by isotopic activity-based protein profiling-MudPIT assay. The gist of the method:
as §1

Experiment [12] has as its target Phosphatidylserine lipase ABHD16A (Homo sapiens) (UniProt O95870). As to the kind of experiment: Inhibition of BAT5 binding to FP-biotin in [12C][14N]-lysine, arginine and [13C6][15N2]-lysine, arginine labeled HEK293T cells at 20 uM after 1 hr by isotopic activity-based protein profiling-MudPIT assay. The gist of the method:
as §1

In experiment [13] the target is Dipeptidyl peptidase 8 (Homo sapiens) (UniProt Q6V1X1). As to the kind of experiment: Inhibition of DPP8 binding to FP-biotin in [12C][14N]-lysine, arginine and [13C6][15N2]-lysine, arginine labeled HEK293T cells at 20 uM after 1 hr by isotopic activity-based protein profiling-MudPIT assay. The gist of the method:
as §1

Experiment [14] addresses Lysosomal phospholipase A and acyltransferase (Homo sapiens) (UniProt Q8NCC3). The experiment can be described thus: Inhibition of LYPLA3 binding to FP-biotin in [12C][14N]-lysine, arginine and [13C6][15N2]-lysine, arginine labeled HEK293T cells at 20 uM after 1 hr by isotopic activity-based protein profiling-MudPIT assay. An outline of the steps: as §1
The target in experiment [15] is Cytosolic phospholipase A2 (Homo sapiens) (UniProt P47712). The experiment can be described thus: Inhibition of PLA2G4A binding to FP-biotin in [12C][14N]-lysine, arginine and [13C6][15N2]-lysine, arginine labeled HEK293T cells at 20 uM after 1 hr by isotopic activity-based protein profiling-MudPIT assay. The gist of the method: as §1
The target in experiment [16] is Dipeptidyl peptidase 9 (Homo sapiens) (UniProt Q86TI2). As to the kind of experiment: Inhibition of DPP9 binding to FP-biotin in[12C][14N]-lysine, arginine and [13C6][15N2]-lysine, arginine labeled HEK293T cells at 20 uM after 1 hr by isotopic activity-based protein profiling-MudPIT assay. An outline of the steps:
as §1

Active and inactive are the calls of the source. No cut-off for these calls is given here.

Sequence of Lysosomal phospholipase A and acyltransferase (Homo sapiens) (Q8NCC3 whole entry): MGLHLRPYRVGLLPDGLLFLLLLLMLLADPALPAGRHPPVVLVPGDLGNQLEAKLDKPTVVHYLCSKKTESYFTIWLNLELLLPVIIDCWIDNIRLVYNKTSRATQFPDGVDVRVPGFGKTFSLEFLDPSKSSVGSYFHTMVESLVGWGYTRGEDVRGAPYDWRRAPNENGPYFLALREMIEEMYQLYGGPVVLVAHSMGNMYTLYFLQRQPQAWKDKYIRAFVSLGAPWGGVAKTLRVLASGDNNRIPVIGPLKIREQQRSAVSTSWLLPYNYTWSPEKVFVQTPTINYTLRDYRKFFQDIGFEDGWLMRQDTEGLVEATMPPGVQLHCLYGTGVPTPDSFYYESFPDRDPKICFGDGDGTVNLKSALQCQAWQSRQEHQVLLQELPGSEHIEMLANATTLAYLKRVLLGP
Sequence of Phosphatidylserine lipase ABHD16A (Homo sapiens) (O95870 whole entry): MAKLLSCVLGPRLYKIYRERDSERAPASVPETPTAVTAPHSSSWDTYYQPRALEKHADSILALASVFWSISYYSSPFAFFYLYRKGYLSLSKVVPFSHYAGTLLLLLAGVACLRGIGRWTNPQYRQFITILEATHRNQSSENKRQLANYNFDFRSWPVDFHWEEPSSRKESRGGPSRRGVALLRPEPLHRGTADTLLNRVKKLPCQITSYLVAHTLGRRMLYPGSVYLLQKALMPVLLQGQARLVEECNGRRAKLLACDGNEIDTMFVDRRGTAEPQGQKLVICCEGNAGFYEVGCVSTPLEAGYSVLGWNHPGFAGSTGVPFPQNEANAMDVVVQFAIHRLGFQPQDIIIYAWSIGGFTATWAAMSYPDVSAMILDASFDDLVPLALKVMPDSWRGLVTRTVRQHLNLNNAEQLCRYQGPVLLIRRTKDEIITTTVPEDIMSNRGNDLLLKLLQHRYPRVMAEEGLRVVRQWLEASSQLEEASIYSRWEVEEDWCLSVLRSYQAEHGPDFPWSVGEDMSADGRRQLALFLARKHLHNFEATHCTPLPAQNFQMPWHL
Sequence of Alpha/beta hydrolase domain-containing protein 17B (Homo sapiens) (Q5VST6 whole entry, the tested form may be a part): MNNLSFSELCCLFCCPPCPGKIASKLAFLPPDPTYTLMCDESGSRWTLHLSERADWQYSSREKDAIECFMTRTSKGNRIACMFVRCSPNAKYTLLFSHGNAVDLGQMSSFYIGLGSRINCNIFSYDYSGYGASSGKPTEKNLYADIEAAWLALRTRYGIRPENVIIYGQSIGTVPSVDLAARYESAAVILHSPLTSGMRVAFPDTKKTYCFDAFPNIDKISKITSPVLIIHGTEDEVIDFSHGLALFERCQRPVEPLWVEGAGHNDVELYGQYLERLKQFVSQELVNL
Sequence of Dipeptidyl peptidase 9 (Homo sapiens) (Q86TI2 2-863 limits assumed): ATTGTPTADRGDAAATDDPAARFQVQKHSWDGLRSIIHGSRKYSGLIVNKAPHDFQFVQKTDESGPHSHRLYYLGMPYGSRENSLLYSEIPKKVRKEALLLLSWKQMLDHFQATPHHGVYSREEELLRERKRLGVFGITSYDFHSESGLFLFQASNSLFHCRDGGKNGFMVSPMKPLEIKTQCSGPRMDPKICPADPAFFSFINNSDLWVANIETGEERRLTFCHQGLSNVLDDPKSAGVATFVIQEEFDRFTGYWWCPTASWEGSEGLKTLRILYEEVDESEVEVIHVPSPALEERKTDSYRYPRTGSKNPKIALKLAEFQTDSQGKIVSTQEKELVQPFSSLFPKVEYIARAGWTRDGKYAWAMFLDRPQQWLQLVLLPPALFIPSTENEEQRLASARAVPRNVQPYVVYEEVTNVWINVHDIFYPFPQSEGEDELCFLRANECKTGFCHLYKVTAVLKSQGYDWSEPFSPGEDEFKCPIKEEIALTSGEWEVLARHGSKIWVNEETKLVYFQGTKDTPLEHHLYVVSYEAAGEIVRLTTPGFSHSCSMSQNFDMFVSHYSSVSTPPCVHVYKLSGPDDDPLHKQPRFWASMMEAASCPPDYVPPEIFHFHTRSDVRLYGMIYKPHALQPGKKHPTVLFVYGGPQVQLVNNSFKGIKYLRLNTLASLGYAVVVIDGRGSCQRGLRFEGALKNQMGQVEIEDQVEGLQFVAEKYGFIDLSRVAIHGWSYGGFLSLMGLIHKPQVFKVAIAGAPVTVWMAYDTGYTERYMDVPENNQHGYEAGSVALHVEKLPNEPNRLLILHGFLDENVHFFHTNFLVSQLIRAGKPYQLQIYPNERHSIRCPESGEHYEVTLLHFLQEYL
Sequence of sn-1-specific diacylglycerol lipase ABHD11 (Homo sapiens) (Q8NFV4 whole entry): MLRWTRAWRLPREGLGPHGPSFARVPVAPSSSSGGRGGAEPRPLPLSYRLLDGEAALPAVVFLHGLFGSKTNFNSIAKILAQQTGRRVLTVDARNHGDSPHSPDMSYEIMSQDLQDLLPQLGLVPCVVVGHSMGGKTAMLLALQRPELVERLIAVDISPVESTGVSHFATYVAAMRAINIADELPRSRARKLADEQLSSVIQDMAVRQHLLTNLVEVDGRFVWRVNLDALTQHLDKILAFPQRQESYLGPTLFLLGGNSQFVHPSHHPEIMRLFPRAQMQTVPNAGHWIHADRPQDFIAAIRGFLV
Sequence of Acyl-coenzyme A thioesterase 2, mitochondrial (Homo sapiens) (P49753 whole entry): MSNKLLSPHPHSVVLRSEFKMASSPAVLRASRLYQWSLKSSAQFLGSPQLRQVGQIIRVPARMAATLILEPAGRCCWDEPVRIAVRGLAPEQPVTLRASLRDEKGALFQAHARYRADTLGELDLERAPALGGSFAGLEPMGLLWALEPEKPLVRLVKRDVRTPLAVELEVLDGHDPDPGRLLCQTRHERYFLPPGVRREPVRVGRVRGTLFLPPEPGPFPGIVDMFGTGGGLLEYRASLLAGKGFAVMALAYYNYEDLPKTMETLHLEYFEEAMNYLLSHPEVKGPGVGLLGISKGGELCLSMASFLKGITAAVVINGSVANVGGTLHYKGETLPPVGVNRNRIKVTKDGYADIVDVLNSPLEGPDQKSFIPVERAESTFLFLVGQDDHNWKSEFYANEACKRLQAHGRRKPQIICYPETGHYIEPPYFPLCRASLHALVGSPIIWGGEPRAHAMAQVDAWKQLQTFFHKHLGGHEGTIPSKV
Sequence of Neutral cholesterol ester hydrolase 1 (Homo sapiens) (Q6PIU2 whole entry): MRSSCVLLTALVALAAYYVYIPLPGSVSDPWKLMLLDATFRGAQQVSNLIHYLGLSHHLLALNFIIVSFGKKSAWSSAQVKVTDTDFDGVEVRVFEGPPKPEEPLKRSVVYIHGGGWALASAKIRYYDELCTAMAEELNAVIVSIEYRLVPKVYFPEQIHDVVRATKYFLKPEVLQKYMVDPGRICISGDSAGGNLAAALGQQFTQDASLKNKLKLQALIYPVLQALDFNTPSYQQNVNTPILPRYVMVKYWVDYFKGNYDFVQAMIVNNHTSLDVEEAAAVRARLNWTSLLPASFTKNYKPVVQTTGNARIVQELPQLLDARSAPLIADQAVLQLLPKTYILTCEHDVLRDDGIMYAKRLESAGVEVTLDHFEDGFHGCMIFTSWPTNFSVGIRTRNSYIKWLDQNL

In the case of `N#C/C(=C\c1cccn1S(=O)(=O)c1cccc([N+](=O)[O-])c1)S(=O)(=O)c1ccc(F)cc1`, the inhibition entry in experiment [1], in experiment [3], in experiment [4], in experiment [5], in experiment [6] and in experiment [7] was “inactive” in each case. The inhibition result in experiment [8], in experiment [9], in [10], in experiment [11], in experiment [12] and in experiment [13] was “inactive” each time. Further, the inhibition result in [14], in experiment [15] and in [16] was “inactive” in each case. The inhibition in [2] amounted to 80%.
